Source: PubChem BioAssay (Johns Hopkins Ion Channel Center)
Only some compounds are listed: those with a hit (about 2.3% of all), similar ones and a draw of the others.
TRPC4 act – TRPC4 (mouse) channel activation. Q9QUQ5. HEK293 TRPC4beta/mu-opioid, Fluo4 calcium fluorescence; active compounds read high. B-score at 10 µM. hit rate 0.49% among 310,000;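 active means B-score above 5 SD of library B-scores, and initial fluorescence ratio not above library mean plus 5 SD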;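 further: positive B-score marks a calcium rise read as TRPC4 activation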
Target sequence (Q9QUQ5 whole entry, looked up): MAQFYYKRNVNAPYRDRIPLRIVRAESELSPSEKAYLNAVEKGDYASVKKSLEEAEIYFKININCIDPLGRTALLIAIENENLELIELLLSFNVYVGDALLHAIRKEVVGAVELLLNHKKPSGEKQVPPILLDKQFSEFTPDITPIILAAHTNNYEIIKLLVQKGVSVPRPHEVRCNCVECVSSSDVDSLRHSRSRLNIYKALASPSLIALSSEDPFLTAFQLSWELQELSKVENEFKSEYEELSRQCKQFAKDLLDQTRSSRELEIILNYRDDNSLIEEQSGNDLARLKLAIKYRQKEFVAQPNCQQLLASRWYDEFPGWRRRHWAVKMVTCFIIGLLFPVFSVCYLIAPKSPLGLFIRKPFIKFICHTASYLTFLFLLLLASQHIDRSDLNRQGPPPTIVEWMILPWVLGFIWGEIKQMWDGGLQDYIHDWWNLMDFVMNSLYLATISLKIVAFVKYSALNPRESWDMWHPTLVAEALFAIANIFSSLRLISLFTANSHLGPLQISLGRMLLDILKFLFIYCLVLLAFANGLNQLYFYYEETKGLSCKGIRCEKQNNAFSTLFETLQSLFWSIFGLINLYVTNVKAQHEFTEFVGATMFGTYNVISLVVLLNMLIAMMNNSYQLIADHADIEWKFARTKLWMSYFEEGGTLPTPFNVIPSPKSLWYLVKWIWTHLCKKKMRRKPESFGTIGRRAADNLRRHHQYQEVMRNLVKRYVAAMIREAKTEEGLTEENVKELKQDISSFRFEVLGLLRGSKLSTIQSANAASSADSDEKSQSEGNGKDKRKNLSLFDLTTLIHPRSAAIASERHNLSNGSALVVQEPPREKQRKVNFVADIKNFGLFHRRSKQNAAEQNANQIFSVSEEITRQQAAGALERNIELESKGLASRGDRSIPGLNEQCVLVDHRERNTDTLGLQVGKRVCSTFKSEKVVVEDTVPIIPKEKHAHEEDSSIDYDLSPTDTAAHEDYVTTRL
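Assay system: HEK293 cells stably co-expressing mouse TRPC4beta and mu-opioid receptor / Timing: Fluo4 dye loading 45 min at room temperature, 110 s recording / Signal: Fluo4 calcium-sensitive dye fluorescence, kinetic, 1 Hz baseline / Read-out: integrated baseline-normalised fluorescence ratio, converted to per-well B score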
TRPC4 PAM – allosteric potentiators of mouse TRPC4 channel; B-score at 10 µM; HEK293 TRPC4beta/mu-opioid, DAMGO EC20, Fluo-4 Ca2+ flux; active compounds read high; hit rate 0.42% among 310,000; Q9QUQ5; AID 2227;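 active means B-score of calcium response area above 5 SD of library B-scores, with initial fluorescence ratio within 5 SD of library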;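 further: B-score of integrated fluorescence ratio over time as area under calcium response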
TRPC4 block – blocks the mouse TRPC4 cation channel. Q9QUQ5. HEK293 TRPC4beta/mu-opioid, DAMGO-evoked Fluo4 calcium flux; active compounds read low. B-score at 10 µM. hit rate 0.39% among 300,000. AID 2247;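 active means B-score over 3 SD under the library average, no early fluorescence shift, positive overall ratio signal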
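Assay system: HEK293 cells with stable TRPC4beta plus mu-opioid receptor expression. Dosing: single dose. Measured by: Fluo4 Ca2+ flux fluorescence. Also added: DAMGO in two steps, submaximal then maximal. Read-out: B score from integrated Fluo4 fluorescence ratio.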
TRPC6 inhibitor – mouse TRPC6 channel inhibition; Q61143; HEK293-TRPC6, membrane potential dye, ACh-evoked depolarization; active compounds read low; B-score at 10 µM; hit rate 1.1% among 310,000; AID 2553;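 active means B-score under library mean minus 3 SD, initial fluorescence not abnormally high, positive integrated signal ratio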;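 further: B-score derived from integrated fluorescence ratio over the kinetic read; more negative B-score means stronger inhibition of depolarization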
TRPC6 act – mouse TRPC6 channel activation | AID 2550 | Q61143 | B-score at 10 µM | hit rate 0.13% among 310,000 | HEK293-TRPC6 membrane potential dye fluorescence; active compounds read high;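 active means B-score of the integrated fluorescence ratio above library mean plus 3 SD, and starting fluorescence ratio within library mean plus 5 SD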;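 further: higher score means more depolarization so channel activation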
TRPC4 spec 2 – second selectivity test of TRPC6 inhibitors: effect on mouse TRPC4. shares compounds with TRPC6 inhibitor. HEK293 TRPC4/MOR, membrane potential dye fluorescence; channel activated by saturating DAMGO dose. inhibition, % at 10 µM. hit rate 42% among 920;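 active means compounds whose fluorescence signal differed from control wells by over 3 SD, either direction, in both duplicate plates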
TRPC4 spec – mouse TRPC4 off-target activity of TRPC6 inhibitors. shares compounds with TRPC6 inhibitor. HEK293 TRPC4/mu-opioid, membrane potential fluorescence. activity change, negative = inhibition, % at 10 µM. hit rate 61% among 920. AID 2777;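 active means rise or fall in signal beyond 3 SD of buffer-only wells in both replicate plates, either sign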;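 further: integrated kinetic ratio of fluorescence range over baseline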
HEK293 MPD ctr 2-1 – second counter-screen for TRPC6 inhibitors: parental HEK293 cells. shares compounds with TRPC6 inhibitor. parental HEK293 membrane potential dye fluorescence; maximal acetylcholine challenge after compound addition. signal change vs control, % at 10 µM. hit rate 31% among 920. AID 2779;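 active means membrane potential signal moving either way by over 3 SD of the maximum-effect control, in both duplicate plates, meaning non-specific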
HEK293 MPD ctr-1 – counter-screen for TRPC6 inhibitors: effect in parental HEK293 cells; membrane potential signal change, % at 10 µM; shares compounds with TRPC6 inhibitor; AID 2780; parental HEK293 membrane potential dye fluorescence; hit rate 60% among 920;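 active means membrane potential signal shifting up or down by more than 3 SD of buffer-only wells, on both duplicate plates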
HEK293 MPD ctr-2 – checks TRPC6 modulator effects in parental HEK293 cells | shares compounds with TRPC6 inhibitor | membrane potential dye fluorescence | membrane potential signal change, % at 10 µM | hit rate 51% among 2,400;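 active means membrane potential signal moves up or down beyond 5 SD from buffer-only wells, on both duplicate plates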
HEK293 MPD ctr 2-2 – second counter-screen for TRPC6 modulators: effect in parental HEK293 cells; inhibition, % at 10 µM; shares compounds with TRPC6 inhibitor; hit rate 14% among 2,400; membrane potential dye fluorescence; after compound, maximal acetylcholine stimulation;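 active means membrane potential signal drops by more than 5 SD from the mean control signal, in both duplicate plates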;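 further: plate controls were acetylcholine ECmax control wells for no effect and buffer only wells for full effect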
TRPC4/MOR mod – tests whether TRPC6 modulators also affect mouse TRPC4. HEK293 TRPC4/mu-opioid, membrane potential fluorescence. percent change from control (negative = decrease, positive = increase), % at 10 µM. shares compounds with TRPC6 inhibitor. hit rate 69% among 2,400;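 active means membrane potential signal moved up or down beyond 5 SD of buffer control wells, in both duplicate plates, actives on both sides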;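 further: plate controls were assay buffer wells for no effect and DAMGO maximal-effect wells for full effect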
TRPC4 ctr inh 2 – second selectivity test of TRPC6 modulators against mouse TRPC4. shares compounds with TRPC6 inhibitor. HEK293 TRPC4/mu-opioid, membrane potential dye fluorescence; stimulated with maximal-effect DAMGO. inhibition, % at 10 µM. hit rate 55% among 2,400;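 active means drop in membrane potential signal beyond 5 SD of the control wells in both duplicate plates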;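 further: TRPC4 counter screen for TRPC6 hits run under conditions tuned for TRPC6 not TRPC4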
TRPC6 block conf – confirmation of mouse TRPC6 inhibitors; shares compounds with TRPC6 inhibitor; HEK293-TRPC6, membrane potential dye, ACh-evoked depolarization; inhibition, % at 10 µM; hit rate 43% among 3,300; AID 488960;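 active means fluorescence ratio falls more than 5 SD below the full-stimulation control mean, in both duplicate runs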;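 further: integrated fluorescence ratio of peak minus minimum over baseline after agonist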
TRPC6 act confirm – mouse TRPC6 activator confirmation. shares compounds with TRPC6 inhibitor. HEK293-TRPC6 membrane potential dye fluorescence, FDSS. hit rate 11% among 2,800. activation, % at 10 µM. AID 488961;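 active means ratio signal rise beyond 5 SD above unstimulated control wells' mean, seen in both duplicate runs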;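 further: plate controls were buffer EC0 wells for no effect and acetylcholine ECmax response for full effect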
Active calls of the source: *; i = inactive; . = not tested or not shown; + = active, no number.

SMILES | TRPC4 act | TRPC4 PAM | TRPC4 block | TRPC6 inhibitor | TRPC6 act | HEK293 MPD ctr-2 | HEK293 MPD ctr 2-2 | TRPC4/MOR mod | TRPC4 ctr inh 2 | TRPC6 block conf | TRPC6 act confirm | others
Cc1ccc(C(=O)CCC(=O)OCC(=O)N(CC(C)C)c2c(N)n(Cc3ccccc3)c(=O)[nH]c2=O)cc1 | i | i | i | i | i | . | . | . | . | . | .
Cc1ccc(S(=O)(=O)/N=C2/NC(=O)/C(=C/c3ccc(Br)o3)S2)cc1 | i | i | i | i | i | . | . | . | . | . | .
COCCCNC(=O)CCn1nc(-c2ccc(Cl)cc2)ccc1=O | i | i | i | -5.2* | i | i | i | i | i | i | i
Cc1ccc(Cl)cc1NC(=O)CCC(=O)O | i | i | i | i | i | . | . | . | . | . | .
Cc1cccc(CCN(CC(=O)NCc2ccc(F)cc2)C(=O)c2csnn2)c1 | i | i | i | i | i | . | . | . | . | . | .
Cc1cc(OCCCn2ccnc2)ccc1C(C)C | i | i | i | i | i | . | . | . | . | . | .
COc1ccccc1N1CCN(C2=Nc3cccc4cccc2c34)CC1 | i | i | i | -8.7* | i | -214%* | 79%* | -45%* | 84%* | 60%* | i
CCOC(=O)N1CCN(C(=S)NC(=O)C23CC4CC(CC(C4)C2)C3)CC1 | i | i | i | -5* | i | i | i | i | i | i | i
O=C(c1ccc(Cl)c(Cl)c1)N1CCN(c2ccccn2)CC1 | i | i | i | i | i | . | . | . | . | . | .
CCOC(=O)C1CCN(C(=O)c2sc3nc(C)nc(N4CCC(C)CC4)c3c2C)CC1 | i | i | i | -9* | 14* | 198%* | i | 30%* | i | 78%* | 127%*
CN(C)c1ccc(P(=O)(OCc2ccccc2)C(O)c2ccccc2)cc1 (stereo not drawn) | i | i | i | i | i | . | . | . | . | . | .
Cc1ccc(CNc2ccc3c(c2)ncn3C(C)(C)C)cc1 | i | 21* | i | -6.8* | i | . | . | . | . | i | i | TRPC4 spec 2=52%*;TRPC4 spec=12%*;HEK293 MPD ctr 2-1=240%*;HEK293 MPD ctr-1=i
Nc1cccc2c1C(=O)N(CCOc1ccccc1F)C2=O | i | i | i | i | i | . | . | . | . | . | .
Cc1nc(N2CCOCC2)[nH]c(=O)c1C | i | i | i | i | i | . | . | . | . | . | .
O=C1OCCC1Sc1nnc(-c2cccnc2)n1-c1ccccc1F (stereo not drawn) | i | i | i | -7.5* | i | . | . | . | . | i | i | TRPC4 spec 2=i;TRPC4 spec=i;HEK293 MPD ctr 2-1=i;HEK293 MPD ctr-1=i
CCCCCCc1ccc(N2C[C@H](CCCCC)[C@@H](CC(=O)NCc3ccc(OC)cc3)C2=O)cc1 | i | i | i | i | 17* | 472%* | i | 84%* | i | i | 95%*
CCC(Sc1nc(N)c(NC(=O)c2ccco2)c(=O)[nH]1)C(=O)O (stereo not drawn) | i | i | i | i | i | . | . | . | . | . | .
CSCC[C@H](NC(=O)N1CCn2c1nc1ccccc12)C(=O)NCc1ccco1 | i | i | i | i | i | . | . | . | . | . | .
O=C(O)c1cn(-c2ccc(F)cc2)c2cc(Cl)c(F)cc2c1=O | i | i | i | i | i | . | . | . | . | . | .
CCN1CCN(c2ccc(S(=O)(=O)N3CCCCC3)cc2NC(=O)c2ccccc2)CC1 | i | i | i | i | i | . | . | . | . | . | .
O=C(c1cccs1)N1CCN(c2ncc(C(F)(F)F)cc2Cl)CC1 | i | i | i | i | i | . | . | . | . | . | .
Cc1ccc2nc3c(c(N)c2c1)CCN3C | i | i | -7* | -7.1* | i | . | . | . | . | 58%* | i | TRPC4 spec 2=51%*;TRPC4 spec=-27%*;HEK293 MPD ctr 2-1=13%*;HEK293 MPD ctr-1=-460%*
CCOC(=O)C1Cc2ccccc2CN1 (stereo not drawn) | i | i | i | i | i | . | . | . | . | . | .
CCOc1cc(CNCC(C)C)cc(Cl)c1OCc1ccccc1 | i | i | i | i | i | . | . | . | . | . | .
COc1ccc(Nc2c3c(nc4ccccc24)CCCC3)cc1OC | i | i | i | -6* | i | i | i | i | 44%* | i | i
SMILES | TRPC4 act | TRPC4 PAM | TRPC4 block | TRPC6 inhibitor | TRPC6 act | HEK293 MPD ctr-2 | HEK293 MPD ctr 2-2 | TRPC4/MOR mod | TRPC4 ctr inh 2 | TRPC6 block conf | TRPC6 act confirm | others
CC(C)OCCCN1CN(S(=O)(=O)c2cccc(Cl)c2)c2nc3ccccc3nc21 | i | i | i | -5.1* | i | i | i | 9.5%* | i | i | i
CN1CCN(c2ccc([N+](=O)[O-])cc2C(=O)Nc2ccccc2)CC1 | i | i | i | -5.3* | i | i | i | i | i | i | i
S=c1[nH]nc(-c2ccc(Cl)cc2Cl)n1-c1ccccc1 | i | i | i | i | i | . | . | . | . | . | .
Cc1cc(OCC(=O)N2CCCC2)ccc1Cl | i | i | i | i | i | . | . | . | . | . | .
[O-][N+]1=c2ccc(Nc3ccccc3)cc2=NC12CCCCC2 | i | i | i | -6.7* | i | -206%* | i | -29%* | 41%* | i | i
CCOC(=O)c1ccc2nc(C)c3c(c2c1)OC(C)C3 (stereo not drawn) | i | i | i | -5.2* | i | -112%* | i | -13%* | i | i | i
